In series [1] the test system is Liver microsomes. Briefly: Half life in human liver microsomes at 1 uM. Type of series: ADME, Microsome. A digest of the protocol: (§1)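 1 μM compound (diluted from DMSO stock via ACN) at 37 °C in 0.1 M potassium phosphate pH 7.4 with 0.1 mg/mL human liver microsomes and 5 mM MgCl2. NADPH (1.0 mM final) started the reaction.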
Background: Microsomes from liver hold many membrane-bound enzymes, among them those of drug oxidation.

Series [2] deals with Liver microsomes. Briefly: Half life in rat liver microsomes at 1 uM. Type of series: ADME, Microsome. A digest of the protocol: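 Rat liver microsome incubation of 1 μM compound at 37 °C in 0.1 M potassium phosphate pH 7.4 with 5 mM MgCl2. NADPH (1.0 mM final) started the reaction, with ice-cold ACN quench at 0–60 min, in duplicate. […] Means of at least two experiments.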

For series [3], the system named is Human immunodeficiency virus 1. Briefly: Antiviral activity against Human immunodeficiency virus 1 harboring reverse transcriptase E138K mutant. The format is functional, organism-based.
Series [4] deals with Liver microsomes. Kind of series: Clearance in human liver microsomes at 1 uM. Type of series: ADME, Microsome. In short, it runs like this:
as §1

In series [5] the test system is Human immunodeficiency virus 1. Briefly: Antiviral activity against Human immunodeficiency virus 1 NL4-3 infected in human TZM-bl cells assessed as inhibition of viral replication. The format is functional, organism-based. The settings on record: Human immunodeficiency virus 1, NL4-3, TZM-bl.
The nature of series [6]: Aqueous solubility of the compound at pH 2 by HPLC/UV analysis. Type of series: physicochemical. The settings on record: buffer.
Series [7] is described as follows: Selectivity index, ratio of CC50 for human TZM-bl cells to EC50 for Human immunodeficiency virus 1 NL4-3. The format is toxicity, cell-based. The settings on record: read-out: Ratio CC50/EC50.
Series [8] can be described thus: Aqueous solubility of the compound at pH 7.4 by HPLC/UV analysis. The format is physicochemical. The settings on record: buffer.
Series [9] can be described thus: Cytotoxicity against human TZM-bl cells. The format is cell-based.
The subject of series [10] is Human immunodeficiency virus 1. Briefly: Antiviral activity against multi-reverse transcriptase-resistant Human immunodeficiency virus 1. Type of series: functional, organism-based.
Series [11] deals with Human immunodeficiency virus 1. Kind of series: Antiviral activity against Human immunodeficiency virus 1 harboring reverse transcriptase K101E mutant. The format is functional, organism-based. A digest of the protocol: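 EC50 against the resistant strain (RTMDR1, K101E or E138K), from experiments run at least in triplicate and reported as mean ± SD.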

Values after ≈ are worked out from the molar mass of the structure shown.

As to `Cc1cc(/C=C/C#N)cc(C)c1Oc1cc(Nc2ccc(C#N)cc2)c(N)cc1[N+](=O)[O-]`, the t1/2 in series [1] came to 0.783 h; in series [2], 2.32 h. In [3], this molecule displayed an EC50 of 11.3 nM. Besides, the CLH in [4] was 150 µL/min/mg.
In the case of `COC(=O)c1cc(N)c(Nc2ccc(C#N)cc2)cc1Oc1c(C)cc(/C=C/C#N)cc1C`, the EC50 in series [5] stood at 2.74 nM. Also, the solubility was 1.75 µg/mL (≈ 3.99 µM) in series [6] and 1.3 µg/mL (≈ 2.96 µM) in series [8]. Moreover, in series [7], the selectivity ratio is above 8460. For the same molecule, the CC50 in series [9] was above 22800 nM.
The matching figures for `Cc1cc(/C=C/C#N)cc(C)c1Oc1cc(Nc2ccc(C#N)cc2)c(N)cc1C(=O)O`: 230 nM, 4.4 µg/mL (≈ 10.4 µM), 117 µg/mL (≈ 276 µM), 65 and 14900 nM.
In the case of `Cc1cc(/C=C/C#N)cc(C)c1Oc1cc(Nc2ccc(C#N)cc2)c(N)cc1C(N)=O`, the EC50 in series [5] is 0.87 nM; in series [3] it was 9 nM; in [10] it was 0.31 nM; in [11], 8.8 nM. The figures for the t1/2 in series [1] and in series [2] were 0.583 h and 2.03 h, respectively. The solubility amounted to 2.1 µg/mL (≈ 4.96 µM) in series [6] and 0.63 µg/mL (≈ 1.49 µM) in series [8]. Moreover, in series [7], the selectivity ratio was above 27100. This molecule also showed a CLH in [4] of 200 µL/min/mg. In series [9], this molecule displayed a CC50 above 23600 nM.
Turning to `CNC(=O)c1cc(N)c(Nc2ccc(C#N)cc2)cc1Oc1c(C)cc(/C=C/C#N)cc1C`, the EC50 in [5] turned out to be 5.72 nM. In addition, the solubility amounted to 8.63 µg/mL (≈ 19.7 µM) in [6] and 1.32 µg/mL (≈ 3.02 µM) in [8]. Moreover, the selectivity ratio in series [7] is above 1610. This molecule also registered a CC50 in series [9] above 9200 nM.
As for `Cc1cc(/C=C/C#N)cc(C)c1Oc1cc(Nc2ccc(C#N)cc2)c(N)cc1CO`, the EC50 in [5] turned out to be 0.53 nM; in [3], 3.9 nM; in series [10], 0.36 nM; in series [11] it was 3.4 nM. Moreover, the values for the t1/2 in [1] and in series [2] were 0.5 h and 1.4 h, respectively. Further, the results for the solubility in series [6] and in [8] were 21 µg/mL (≈ 51.2 µM) and 3.23 µg/mL (≈ 7.87 µM), respectively. Besides, the selectivity ratio in [7] is 30800. In series [4], the CLH came out at 230 µL/min/mg. Half-maximal cytotoxicity in [9] (CC50) was put at 16300 nM.
As to `Cc1cc(/C=C/C#N)cc(C)c1Nc1ccnc(Nc2ccc(C#N)cc2)n1` [RILPIVIRINE], the values for the t1/2 in series [1] and in series [2] were 0.567 h and 2 h, respectively. In addition, the CLH in series [4] came to 200 µL/min/mg. The same molecule gave a CC50 in [9] of 19400 nM.

As a reminder, the EC50 is the midpoint of the concentration-response curve. In general, solubility refers to the concentration that dissolves in the medium under given conditions. A high value points to a readily soluble substance. One may read the CC50 as the concentration at which the toxic effect on the cells reaches its halfway point. Lower therefore signals greater toxicity to the cells.

The values are drawn from ChEMBL document CHEMBL2010661, “Optimization of 2,4-diarylanilines as non-nucleoside HIV-1 reverse transcriptase inhibitors” (Bioorg Med Chem Lett, 2012).
